Experimental data: ChEMBL document CHEMBL1212892, “Tirucallane-type alkaloids from the bark of Dysoxylum laxiracemosum” (J Nat Prod, 2010)

Assays:
Assay type in all cases: functional, cell-based
SMMC-7721 = assay: Cytotoxicity against human SMMC7721 cells after 48 hrs by MTT assay; details: SMMC-7721, 48 h
Summary of the method: (§1)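 Cells grown in RPMI-1640 or DMEM with 10% FBS, 37 °C, 5% CO2. Adherent cells seeded at 1 × 10^5 cells/mL and left 12 h to attach before dosing; suspension cells seeded just before dosing. Compound at 0.0625, 0.32, 1.6, 8 and 40 µM in triplicate for 48 h, cisplatin positive control. Viability by MTT; IC50 by Reed and Muench method.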

A549 = assay: Cytotoxicity against human A549 cells after 48 hrs by MTT assay; details: A549, 48 h; summary of the method: as §1
HL-60 = assay: Cytotoxicity against human HL60 cells after 48 hrs by MTT assay; details: HL-60, 48 h; summary of the method: as §1
SW480 = assay: Cytotoxicity against human SW480 cells after 48 hrs by MTT assay; details: SW480, 48 h; summary of the method: as §1
MCF7 = assay: Cytotoxicity against human MCF7 cells after 48 hrs by MTT assay; details: MCF7, 48 h; summary of the method: as §1

| Structure (SMILES) | IC50 (SMMC-7721) | IC50 (A549) | IC50 (HL-60) | IC50 (SW480) | IC50 (MCF7) |
| --- | --- | --- | --- | --- | --- |
| CC(C)C(=O)c1cc([C@@H]2CC[C@]3(C)C4=CCC5C(C)(C)C(=O)CC[C@]5(C)[C@H]4CC[C@@]23C)c[nH]1 (stereo partly drawn) [LAXIRACEMOSIN B] | 19 µM | 13.4 µM | 12.8 µM | > 20 µM | > 20 µM |
| C=C(C)C(=O)c1cc([C@@H]2CC[C@]3(C)C4=CCC5C(C)(C)[C@H](O)CC[C@]5(C)[C@H]4CC[C@@]23C)c[nH]1 (stereo partly drawn) [LAXIRACEMOSIN E] | 2.7 µM | 3.7 µM | 1.5 µM | 3.7 µM | 5.1 µM |
| CC1(C)C2CC=C3[C@H](CC[C@@]4(C)[C@H](c5c[nH]c(C=O)c5)CC[C@]34C)[C@@]2(C)CC[C@H]1O (stereo partly drawn) [LAXIRACEMOSIN F] | 15.6 µM | > 20 µM | 15.7 µM | > 20 µM | > 20 µM |
| CC(C)C(=O)c1cc([C@@H]2CC[C@]3(C)C4=CCC5C(C)(C)[C@H](O)CC[C@]5(C)[C@H]4CC[C@@]23C)c[nH]1 (stereo partly drawn) [LAXIRACEMOSIN A] | 9.5 µM | 5.4 µM | 3.1 µM | 7.2 µM | 16.8 µM |
| CC(C)(O)C(=O)c1cc([C@@H]2CC[C@]3(C)C4=CCC5C(C)(C)[C@H](O)CC[C@]5(C)[C@H]4CC[C@@]23C)c[nH]1 (stereo partly drawn) [LAXIRACEMOSIN D] | > 20 µM | > 20 µM | 6.8 µM | > 20 µM | > 20 µM |
